Data as given in ChEMBL document CHEMBL4373647, “Design, synthesis, and antimicrobial evaluation of 1,4-dihydroindeno[1,2-c]pyrazole tethered carbohydrazide hybrids: exploring their in silico ADMET, ergosterol inhibition and ROS inducing potential” (Medchemcomm, 2019).
Converted amounts (≈) assume the structure as drawn. The source made the active and inactive calls. No cut-off for these calls is given here.

Key:
Bacillus subtilis [1] = assay: Antibacterial activity against Bacillus subtilis MTCC 121 assessed as inhibition of bacterial growth incubated for 24 hrs by agar well diffusion method; type: functional; settings: MTCC 121, 24 h
Procedure, shortened: (§1)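 Strains from MTCC; inoculum at 0.5 McFarland spread on Mueller-Hinton agar; 6 mm wells loaded with compound over 125–0.97 µg/mL; ciprofloxacin positive control (same range), DMSO negative control. Plates held 24 h at 37 °C; MIC taken as lowest concentration giving a clear inhibition zone. Triplicate runs, mean MIC reported.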

Pseudomonas aeruginosa [2] = assay: Bactericidal activity against Pseudomonas aeruginosa MTCC 2453 assessed as bacterial killing incubated for 24 hrs; type: functional; settings: MTCC 2453, 24 h
Procedure, shortened: (§2)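 Broth tube assay: compound at 0–125 µg/mL in Mueller Hinton broth, overnight culture added to 0.5 McFarland (1.5 × 10^8 cfu/mL), held 24 h at 37 °C. 10 µL from each tube plated on Mueller Hinton agar. MBC is the lowest concentration that kills the strain. Duplicates, means reported.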

Staphylococcus aureus [3] = assay: Antibacterial activity against Staphylococcus aureus MTCC 96 assessed as inhibition of bacterial growth incubated for 24 hrs by agar well diffusion method; type: functional; settings: MTCC 96, 24 h; procedure, shortened: as §1
Candida albicans [4] = assay: Ratio of MFC to MIC against Candida albicans MTCC 3018; type: functional
Procedure, shortened: (§3)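 MIC by agar well diffusion: Candida lawns on Mueller-Hinton agar, wells loaded with compound in 10% DMSO (125–0.97 µg/mL), 24 h at 37 °C, lowest concentration giving an inhibition zone. MFC: compound in Mueller-Hinton broth (125–0.97 µg/mL) with yeast, 24 h at 37 °C, 10 µL plated on agar, lowest killing concentration after 24 h. Ratio is MFC/MIC.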

Candida parapsilosis [5] = assay: Ratio of MFC to MIC against Candida parapsilosis MTCC 1744; type: functional; procedure, shortened: as §3
Candida albicans [6] = assay: Antifungal activity against Candida albicans MTCC 4748 assessed as inhibition of fungal growth incubated for 24 hrs by agar well diffusion method; type: functional; settings: MTCC 4748, 24 h
Procedure, shortened: (§4)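 Candida strains from MTCC, pre-cultured and spread on Mueller Hinton agar. Wells received compound dissolved in 10% DMSO, 125–0.97 µg/mL; miconazole standard over the same range, DMSO negative control. After 24 h at 37 °C, MIC was read as the lowest concentration giving an inhibition zone. Duplicate experiments, means given.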

Candida albicans [7] = assay: Fungicidal activity against Candida albicans MTCC 4748 assessed as fungal killing incubated for 24 hrs; type: functional; settings: MTCC 4748, 24 h
Procedure, shortened: (§5)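 Compound at 125–0.97 µg/mL in Mueller Hinton broth in microcentrifuge tubes, each Candida strain added, held 24 h at 37 °C. 10 µL of the treated suspension plated on Mueller Hinton agar and incubated a further 24 h at 37 °C. MFC is the lowest concentration that kills the strain. Duplicates, means reported.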

MRC5 = assay: Cytotoxicity against human MRC5 cells incubated for 48 hrs by MTT assay; type: cell-based; settings: MRC5, 48 h
Procedure, shortened: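 Normal human lung MRC5 cells grown 24 h in 96-well plates, then exposed to a range of compound concentrations for 48 h. MTT (250 µg/mL) added for 2 h, medium replaced by DMSO, absorbance read at 570 nm. Miconazole positive control, DMSO negative control. Triplicates, mean ± S.D.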

Staphylococcus aureus [8] = assay: Antibacterial activity against Staphylococcus aureus MLS-16 MTCC 2940 assessed as inhibition of bacterial growth incubated for 24 hrs by agar well diffusion method; type: functional; settings: MLS-16 MTCC 2940, 24 h; procedure, shortened: as §1
Nakaseomyces glabratus [9] = assay: Fungicidal activity against Candida glabrata MTCC 3019 assessed as fungal killing incubated for 24 hrs; type: functional; settings: MTCC 3019, 24 h; procedure, shortened: as §5
Pichia sporocuriosa [10] = assay: Fungicidal activity against Issatchenkia hanoiensis MTCC 4755 assessed as fungal killing incubated for 24 hrs; type: functional; settings: MTCC 4755, 24 h; procedure, shortened: as §5
Candida albicans [11] = assay: Ratio of MFC to MIC against Candida albicans MTCC 7315; type: functional; procedure, shortened: as §3
Raoultella planticola [12] = assay: Antibacterial activity against Klebsiella planticola MTCC 530 assessed as inhibition of bacterial growth incubated for 24 hrs by agar well diffusion method; type: functional; settings: MTCC 530, 24 h; procedure, shortened: as §1
Candida parapsilosis [13] = assay: Antifungal activity against Candida parapsilosis MTCC 1744 assessed as inhibition of fungal growth incubated for 24 hrs by agar well diffusion method; type: functional; settings: Lodderomyces parapsilosis, MTCC 1744, 24 h; procedure, shortened: as §4
Micrococcus luteus [14] = assay: Antibacterial activity against Micrococcus luteus MTCC 2470 assessed as inhibition of bacterial growth incubated for 24 hrs by agar well diffusion method; type: functional; settings: MTCC 2470, 24 h; procedure, shortened: as §1
Nakaseomyces glabratus [15] = assay: Ratio of MFC to MIC against Candida glabrata MTCC 3019; type: functional; procedure, shortened: as §3
Pichia kudriavzevii [16] = assay: Antifungal activity against Candida krusei MTCC 3020 assessed as inhibition of fungal growth incubated for 24 hrs by agar well diffusion method; type: functional; settings: MTCC 3020, 24 h; procedure, shortened: as §4
Micrococcus luteus [17] = assay: Ratio of MBC to MIC against Micrococcus luteus MTCC 2470; type: functional
Raoultella planticola [18] = assay: Ratio of MBC to MIC for Klebsiella planticola MTCC 530; type: functional
Candida albicans [19] = assay: Antifungal activity against Candida albicans MTCC 7315 assessed as inhibition of fungal growth incubated for 24 hrs by agar well diffusion method; type: functional; settings: MTCC 7315, 24 h; procedure, shortened: as §4
Candida albicans [20] = assay: Antifungal activity against Candida albicans MTCC 183 assessed as inhibition of fungal growth incubated for 24 hrs by agar well diffusion method; type: functional; procedure, shortened: as §4
Staphylococcus aureus [21] = assay: Bactericidal activity against Staphylococcus aureus MLS-16 MTCC 2940 assessed as bacterial killing incubated for 24 hrs; type: functional; settings: MLS-16 MTCC 2940, 24 h; procedure, shortened: as §2
Escherichia coli [22] = assay: Antibacterial activity against Escherichia coli MTCC 739 assessed as inhibition of bacterial growth incubated for 24 hrs by agar well diffusion method; type: functional; settings: MTCC 739, 24 h; procedure, shortened: as §1
Staphylococcus aureus [23] = assay: Ratio of MBC to MIC against Staphylococcus aureus MLS-16 MTCC 2940; type: functional
Raoultella planticola [24] = assay: Bactericidal activity against Klebsiella planticola MTCC 530 assessed as bacterial killing incubated for 24 hrs; type: functional; settings: MTCC 530, 24 h; procedure, shortened: as §2
Staphylococcus aureus [25] = assay: Ratio of MBC to MIC against Staphylococcus aureus MTCC 96; type: functional
Pichia sporocuriosa [26] = assay: Ratio of MFC to MIC against Issatchenkia hanoiensis MTCC 4755; type: functional; procedure, shortened: as §3
Bacillus subtilis [27] = assay: Bactericidal activity against Bacillus subtilis MTCC 121 assessed as bacterial killing incubated for 24 hrs; type: functional; settings: MTCC 121, 24 h; procedure, shortened: as §2
Pseudomonas aeruginosa [28] = assay: Antibacterial activity against Pseudomonas aeruginosa MTCC 2453 assessed as inhibition of bacterial growth incubated for 24 hrs by agar well diffusion method; type: functional; settings: MTCC 2453, 24 h; procedure, shortened: as §1
Candida albicans [29] = assay: Fungicidal activity against Candida albicans MTCC 7315 assessed as fungal killing incubated for 24 hrs; type: functional; settings: MTCC 7315, 24 h; procedure, shortened: as §5
Pseudomonas aeruginosa [30] = assay: Ratio of MBC to MIC for Pseudomonas aeruginosa MTCC 2453; type: functional
Escherichia coli [31] = assay: Ratio of MBC to MIC for Escherichia coli MTCC 739; type: functional
Pichia kudriavzevii [32] = assay: Ratio of MFC to MIC against Candida krusei MTCC 3020; type: functional; procedure, shortened: as §3
Candida albicans [33] = assay: Antifungal activity against Candida albicans MTCC 227 assessed as inhibition of fungal growth incubated for 24 hrs by agar well diffusion method; type: functional; settings: MTCC 227, 24 h; procedure, shortened: as §4
Candida parapsilosis [34] = assay: Fungicidal activity against Candida parapsilosis MTCC 1744 assessed as fungal killing incubated for 24 hrs; type: functional; settings: Lodderomyces parapsilosis, MTCC 1744, 24 h; procedure, shortened: as §5
Candida albicans [35] = assay: Ratio of MFC to MIC against Candida albicans MTCC 227; type: functional; procedure, shortened: as §3

## COc1ccc2c(c1)Cc1c(C(=O)N/N=C/c3c(F)cc(F)cc3F)n[nH]c1-2
Bacillus subtilis [1]
  MIC: 7.8 µg/mL (≈ 20.2 µM)
Pseudomonas aeruginosa [2]
  MBC: 15.6 µg/mL (≈ 40.4 µM)
Staphylococcus aureus [3]
  MIC: 3.9 µg/mL (≈ 10.1 µM)
Candida albicans [4]
  Ratio: 2
Candida parapsilosis [5]
  Ratio: 2
Candida albicans [6]
  MIC: 15.6 µg/mL (≈ 40.4 µM)
Candida albicans [7]
  MFC: 31.2 µg/mL (≈ 80.8 µM)
MRC5
  IC50: 37.2 µg/mL (≈ 96.3 µM)
Staphylococcus aureus [8]
  MIC: 3.9 µg/mL (≈ 10.1 µM)
Nakaseomyces glabratus [9]
  MFC: 31.2 µg/mL (≈ 80.8 µM)
Pichia sporocuriosa [10]
  MFC: 31.2 µg/mL (≈ 80.8 µM)
Candida albicans [11]
  Ratio: 2
Raoultella planticola [12]
  MIC: 7.8 µg/mL (≈ 20.2 µM)
Candida parapsilosis [13]
  MIC: 15.6 µg/mL (≈ 40.4 µM)
Micrococcus luteus [14]
  MIC: 7.8 µg/mL (≈ 20.2 µM)
Nakaseomyces glabratus [15]
  Ratio: 2
Pichia kudriavzevii [16]
  MIC: 15.6 µg/mL (≈ 40.4 µM)
Micrococcus luteus [17]
  Ratio: 2
Raoultella planticola [18]
  Ratio: 2
Candida albicans [19]
  MIC: 15.6 µg/mL (≈ 40.4 µM)
Candida albicans [20]
  MIC: inactive
Staphylococcus aureus [21]
  MBC: 7.8 µg/mL (≈ 20.2 µM)
Escherichia coli [22]
  MIC: 3.9 µg/mL (≈ 10.1 µM)
Staphylococcus aureus [23]
  Ratio: 2
Raoultella planticola [24]
  MBC: 15.6 µg/mL (≈ 40.4 µM)
Staphylococcus aureus [25]
  Ratio: 2
Pichia sporocuriosa [26]
  Ratio: 2
Bacillus subtilis [27]
  MBC: 15.6 µg/mL (≈ 40.4 µM)
Pseudomonas aeruginosa [28]
  MIC: 7.8 µg/mL (≈ 20.2 µM)
Candida albicans [29]
  MFC: 31.2 µg/mL (≈ 80.8 µM)
Pseudomonas aeruginosa [30]
  Ratio: 2
Escherichia coli [31]
  Ratio: 2
Pichia kudriavzevii [32]
  Ratio: 2
Candida albicans [33]
  MIC: 7.8 µg/mL (≈ 20.2 µM)
Candida parapsilosis [34]
  MFC: 31.2 µg/mL (≈ 80.8 µM)
Candida albicans [35]
  Ratio: 2

## O=C(N/N=C/c1ccc(O)cc1)c1n[nH]c2c1Cc1cc(F)ccc1-2
Bacillus subtilis [1]
  MIC: 7.8 µg/mL (≈ 23.2 µM)
Pseudomonas aeruginosa [2]
  MBC: 15.6 µg/mL (≈ 46.4 µM)
Staphylococcus aureus [3]
  MIC: 3.9 µg/mL (≈ 11.6 µM)
Candida albicans [4]
  Ratio: 2
Candida parapsilosis [5]
  Ratio: 2
Candida albicans [6]
  MIC: 15.6 µg/mL (≈ 46.4 µM)
Candida albicans [7]
  MFC: 31.2 µg/mL (≈ 92.8 µM)
MRC5
  IC50: 28.9 µg/mL (≈ 85.9 µM)
Staphylococcus aureus [8]
  MIC: 3.9 µg/mL (≈ 11.6 µM)
Nakaseomyces glabratus [9]
  MFC: 31.2 µg/mL (≈ 92.8 µM)
Pichia sporocuriosa [10]
  MFC: 62.4 µg/mL (≈ 186 µM)
Candida albicans [11]
  Ratio: 2
Raoultella planticola [12]
  MIC: 7.8 µg/mL (≈ 23.2 µM)
Candida parapsilosis [13]
  MIC: 15.6 µg/mL (≈ 46.4 µM)
Micrococcus luteus [14]
  MIC: 7.8 µg/mL (≈ 23.2 µM)
Nakaseomyces glabratus [15]
  Ratio: 2
Pichia kudriavzevii [16]
  MIC: 15.6 µg/mL (≈ 46.4 µM)
Micrococcus luteus [17]
  Ratio: 2
Raoultella planticola [18]
  Ratio: 2
Candida albicans [19]
  MIC: 15.6 µg/mL (≈ 46.4 µM)
Candida albicans [20]
  MIC: inactive
Staphylococcus aureus [21]
  MBC: 7.8 µg/mL (≈ 23.2 µM)
Escherichia coli [22]
  MIC: 3.9 µg/mL (≈ 11.6 µM)
Staphylococcus aureus [23]
  Ratio: 2
Raoultella planticola [24]
  MBC: 15.6 µg/mL (≈ 46.4 µM)
Staphylococcus aureus [25]
  Ratio: 2
Pichia sporocuriosa [26]
  Ratio: 2
Bacillus subtilis [27]
  MBC: 15.6 µg/mL (≈ 46.4 µM)
Pseudomonas aeruginosa [28]
  MIC: 7.8 µg/mL (≈ 23.2 µM)
Candida albicans [29]
  MFC: 31.2 µg/mL (≈ 92.8 µM)
Pseudomonas aeruginosa [30]
  Ratio: 2
Escherichia coli [31]
  Ratio: 2
Pichia kudriavzevii [32]
  Ratio: 2
Candida albicans [33]
  MIC: 7.8 µg/mL (≈ 23.2 µM)
Candida parapsilosis [34]
  MFC: 31.2 µg/mL (≈ 92.8 µM)
Candida albicans [35]
  Ratio: 2
